# Experimental data as given in ChEMBL document CHEMBL1122389, “Synthesis and substituent effects on antibacterial activity, alkaline hydrolysis rates, and infrared absorption frequencies of some cephem analogues related to latamoxef (moxalactam)” (J Med Chem, 1983).
# What was measured:
# Escherichia coli [1] = assay: Minimum inhibitory concentration (MIC) against Escherichia coli NIHJ JC-2 in gradient plate method; format: functional
# Outline: (§1)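 Gradient plate technique. Compound is incorporated into a tilted bottom agar layer, then overlaid horizontally with compound-free agar. A 10^6 cells/mL suspension is streaked across the gradient and incubated at 37 °C for 18–20 h. MIC is calculated from the growth distance along the streak and the original bottom-layer concentration.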
# [2] = V max(beta-lactam) measured in dimethyl sulfoxide; format: ADME
# Outline: (§2)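 IR stretching frequencies measured in dimethyl sulfoxide solution. Frequencies are calibrated against the rotational bands of the vapor.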
# [3] = V max(amide I) measured in dimethyl sulfoxide; format: ADME; outline: as §2
# [4] = Pseudo-first order rate of beta-lactam cleavage at pH 9.2 and 35 degrees C; format: ADME
# Outline: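 Alkaline hydrolysis at pH 9.2 and 35.0 °C, followed as loss of absorbance near 260 nm. This is a slightly lower pH than a pH 9.94 carbonate buffer (NaHCO3 + Na2CO3 + NaCl, μ = 0.5). Pseudo-first-order k is obtained by least squares over the linear regions at 95% confidence.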
# Klebsiella pneumoniae [5] = assay: Minimum inhibitory concentration (MIC) against Klebsiella pneumoniae SRL-1 in gradient plate method; format: functional; outline: as §1
# Klebsiella pneumoniae [6] = assay: Minimum inhibitory concentration (MIC) against Klebsiella pneumoniae SRL-1 iin agar dilution method; format: functional
# Outline: (§3)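 Agar dilution on sensitivity test agar. Overnight tryptose broth culture diluted in the same broth to about 10^6 cells/mL and inoculated onto agar containing serial twofold dilutions of antibiotic. Incubated at 37 °C for 18–20 h. MIC taken as the lowest concentration inhibiting visible growth.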
# Escherichia coli [7] = assay: Minimum inhibitory concentration (MIC) against Escherichia coli NIHJ JC-2 in agar dilution method; format: functional; outline: as §3
# Klebsiella pneumoniae [8] = assay: Minimum inhibitory concentration (MIC) against Klebsiella pneumoniae SRL-1 in agar dilution method; format: functional; outline: as §3
smiles,measurement,setting,value
Cn1nnnc1SCC1=C(C(=O)[O-])N2C(=O)[C@@H](NC(=O)C(C(=O)[O-])c3ccc(O)cc3)C2SC1.[Na+].[Na+] (some centres undefined),MIC,Escherichia coli [1],1.5 µg/mL
same,Vmax,[2],1770 cm⁻¹
same,Vmax,[3],1669 cm⁻¹
same,k,[4],0.0239 h⁻¹
same,MIC,Klebsiella pneumoniae [5],2.3 µg/mL
CO[C@@]1(NC(=O)Cc2ccc(O)cc2)C(=O)N2C(C(=O)[O-])=C(CSc3nnnn3C)CSC21.[Na+] (some centres undefined),MIC,Escherichia coli [1],0.5 µg/mL
same,Vmax,[2],1768.1 cm⁻¹
same,Vmax,[3],1690.6 cm⁻¹
same,k,[4],0.0351 h⁻¹
same,MIC,Klebsiella pneumoniae [5],1.3 µg/mL
CO[C@@]1(NC(=O)C(C(=O)[O-])c2ccc(O)cc2)C(=O)N2C(C(=O)[O-])=C(CSc3nnnn3C)CSC21.[Na+].[Na+] (some centres undefined),MIC,Escherichia coli [1],0.55 µg/mL
same,Vmax,[2],1767.8 cm⁻¹
same,MIC,Klebsiella pneumoniae [6],0.39 µg/mL
same,MIC,Escherichia coli [7],0.78 µg/mL
same,Vmax,[3],1682.3 cm⁻¹
same,k,[4],0.0239 h⁻¹
same,MIC,Klebsiella pneumoniae [5],0.37 µg/mL
Cn1nnnc1SCC1=C(C(=O)[O-])N2C(=O)[C@@](C)(NC(=O)C(C(=O)[O-])c3ccc(O)cc3)C2OC1.[Na+].[Na+] (some centres undefined),Vmax,[2],1774.5 cm⁻¹
same,MIC,Escherichia coli [7],12.5 µg/mL
same,Vmax,[3],1668.2 cm⁻¹
same,k,[4],0.0148 h⁻¹
same,MIC,Klebsiella pneumoniae [8],12.5 µg/mL
COC1(NC(=O)C(C(=O)[O-])c2ccc(O)cc2)C(=O)N2C(C(=O)[O-])=C(CSc3nnnn3C)CCC21.[Na+].[Na+] (centres undefined),Vmax,[2],1757 cm⁻¹
same,MIC,Escherichia coli [7],6.25 µg/mL
same,Vmax,[3],1684.5 cm⁻¹
same,k,[4],0.0694 h⁻¹
same,MIC,Klebsiella pneumoniae [8],3.13 µg/mL
Cn1nnnc1SCC1=C(C(=O)[O-])N2C(=O)[C@@H](NC(=O)C(C(=O)[O-])c3ccc(O)cc3)C2OC1.[Na+].[Na+] (some centres undefined),MIC,Escherichia coli [1],0.29 µg/mL
same,Vmax,[2],1779.2 cm⁻¹
same,Vmax,[3],1665.4 cm⁻¹
same,k,[4],0.127 h⁻¹
same,MIC,Klebsiella pneumoniae [5],0.3 µg/mL
CO[C@@]1(NC(=O)Cc2ccc(O)cc2)C(=O)N2C(C(=O)[O-])=C(CSc3nnnn3C)COC21.[Na+] (some centres undefined),MIC,Escherichia coli [1],0.08 µg/mL
same,Vmax,[2],1772.9 cm⁻¹
same,Vmax,[3],1694.9 cm⁻¹
same,k,[4],0.228 h⁻¹
same,MIC,Klebsiella pneumoniae [5],0.1 µg/mL
Cn1nnnc1SCC1=C(C(=O)[O-])N2C(=O)[C@@H](NC(=O)Cc3ccc(O)cc3)C2SC1.[Na+] (some centres undefined),MIC,Escherichia coli [1],1.2 µg/mL
same,Vmax,[2],1773.1 cm⁻¹
same,Vmax,[3],1676.3 cm⁻¹
same,k,[4],0.0227 h⁻¹
same,MIC,Klebsiella pneumoniae [5],1.4 µg/mL
CO[C@@]1(NC(=O)C(C(=O)[O-])c2ccc(O)cc2)C(=O)N2C(C(=O)[O-])=C(CSc3nnnn3C)COC21.[Na+].[Na+] (some centres undefined),MIC,Escherichia coli [1],0.09 µg/mL
same,Vmax,[2],1771.8 cm⁻¹
same,MIC,Klebsiella pneumoniae [6],0.1 µg/mL
same,MIC,Escherichia coli [7],0.1 µg/mL
same,Vmax,[3],1686.6 cm⁻¹
same,k,[4],0.178 h⁻¹
same,MIC,Klebsiella pneumoniae [5],0.06 µg/mL
Cn1nnnc1SCC1=C(C(=O)[O-])N2C(=O)[C@@H](NC(=O)Cc3ccc(O)cc3)C2OC1.[Na+] (some centres undefined),MIC,Escherichia coli [1],0.34 µg/mL
same,Vmax,[2],1778.2 cm⁻¹
same,Vmax,[3],1674.5 cm⁻¹
same,k,[4],0.139 h⁻¹
same,MIC,Klebsiella pneumoniae [5],0.31 µg/mL
